Measurements taken from paper PMC5819594 (Nano letters, 2017).
“Also recorded” adds a separate entry of the source. No end group written: not given here.

Tests used:
p32 [1] = molecular target: T1, p32 (Homo sapiens, UniProt Q07021); test: fluorescence anisotropy; type: binding
T1 sequence (Q07021 74-282): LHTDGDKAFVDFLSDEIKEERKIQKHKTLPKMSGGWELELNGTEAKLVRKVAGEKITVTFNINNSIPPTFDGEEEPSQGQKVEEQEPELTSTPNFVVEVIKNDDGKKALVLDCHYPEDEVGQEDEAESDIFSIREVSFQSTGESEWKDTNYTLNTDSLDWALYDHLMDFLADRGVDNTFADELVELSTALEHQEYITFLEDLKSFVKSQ

tumors = settings: cited from earlier work
[2] = tested on: MCF10CA1a orthotopic tumor xenografts; test: anti-tumor efficacy, MCF10CA1a breast cancer model; type: in vivo, human tumor cells in BALB/c nude mice; settings: for reduction of tumor volume versus PBS: i.v. every other day for 3 weeks, 7.5 mg of iron/kg, at three weeks
[3] = tested on: tumor blood vessels (CD31); test: CD31 blood vessel count in treated tumors; type: in vivo; settings: n = 3 mice per group; for average blood vessel count: CD31, 10 random fields at 20×
Procedure, shortened: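 Residual MCF10CA1a orthotopic tumors came from nude mice given peptide-coated NWs i.v. every other day for 3 weeks (7.5mg iron/kg), with a PBS control. Sections were stained with anti-CD31 and imaged by confocal microscopy. Vessels per field were counted, and groups were compared by one-way ANOVA with Tukey's post hoc test.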

MCF10CA1a tumors [4] = settings: cited from earlier work
[5] = tested on: tumor vessels of treated MCF10CA1a tumors; test: NW homing to residual treated tumors; type: in vivo, mice; settings: for NW-positive tumor vessels: treated tumors after three weeks, five hours after last injection, n = 3/group
Procedure, shortened: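 MCF10CA1a tumor mice were treated for three weeks with FAM-labeled peptide-NWs. Five hours after the last injection, mice were perfused through the heart with PBS and tissues collected. Tumor sections were stained with anti-CD31 and DAPI and examined by confocal microscopy. Percentage of NW-positive vessels was scored in 10 random areas per section, n = 3/group, mean ±SD.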

glioblastomas = settings: mice, cited from earlier work
MCF10CA1a tumors [6] = test: tumor homing of homing peptide-D[KLAKLAK]2-NWs, MCF10CA1a; type: in vivo, human tumor cells in BALB/c nude mice; settings: for tumor homing and penetration of chimeric peptide-NWs: confocal microscopy
[7] = tested on: tumor-associated macrophages/myeloid cells; settings: ref Laakkonen et al., 2004; Fogal et al., 2008; cited from earlier work
tumor macrophages = settings: LyP-1 alone, without drug, tumor macrophages in particular; cited from earlier work
p32 [8] = molecular target: T1, p32; settings: LyP-1 linearized; no reference given; cited from earlier work
[9] = tested on: 4T1 mouse breast cancer tumors; test: tumor homing in 4T1 model; type: in vivo; settings: 4T1 breast tumor model
Procedure, shortened: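 4T1 cells were maintained in DMEM with 10% FBS and 1% Glutamine-Pen-Strep at 37°C/5% CO2. 1 × 10^6 cells were implanted subcutaneously in the flanks of 4-week-old BALB/c mice. Peptide-coated NWs were assessed for homing to tumor vasculature and extravascular tumor tissue.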

[10] = tested on: MCF10CA1a cultured tumor cells; test: cell death and caspase-3 activation in cultured tumor cells; type: cell-based, human; settings: Figure S8
MMTV-PyMT tumors = test: tumor homing in MMTV-PyMT model; type: in vivo, mouse; settings: MMTV-PyMT transgenic breast cancer mice
MCF10CA1a tumors [11] = test: TUNEL staining of treated tumors; type: in vivo, human tumor cells in BALB/c nude mice; settings: treated tumors after three weeks
MCF10CA1a tumors [12] = test: histology; type: in vivo, human tumor cells in BALB/c nude mice; settings: end of 3-week treatment, H&E
Procedure, shortened: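 Orthotopic MCF10CA1a xenografts in BALB/c nude mice were treated i.v. with peptide-coated NWs every other day for 3 weeks at 7.5mg iron/kg. At the end of treatment, residual tumors were sectioned and stained with hematoxylin and eosin.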

[13] = mouse, in vivo
NRP-1 = test: peptide binding to NRP-1 before and after uPA treatment; settings: control peptide with active CendR motif, with and without uPA
LinTT1 = molecular target: T2, LinTT1 (also: FAM-labeled); test: fluorescence anisotropy
T2 chain: AKRGARSTA

## AKRGARSTA [LinTT1]
p32 [1]
  Kd: 8.7 µM

## CGKRK
tumors; CGKRK (no reference at the statement)
  tumor homing and penetration of free peptide: does not extravasate and penetrate beyond tumor vessels

## CGKRK-D[KLAKLAK]2 [CGKRK-D[KLAKLAK]2-NWs, reference compound]
[2]
  reduction of tumor volume versus PBS: about 50%
[3]
  average blood vessel count: almost similar to LinTT1NW
MCF10CA1a tumors [4]
  tumor homing of CGKRK-D[KLAKLAK]2-NWs (as shown previously): accumulated in tumor blood vessels, without penetrating into extravascular tumor tissue
[5]
  NW-positive tumor vessels: 20%
glioblastomas; more aggressive glioblastoma model
  lifespan in glioblastoma: a substantial prolongation of the lifespan of the mice
glioblastomas; one glioblastoma model
  tumor growth in glioblastoma: the growth of tumors was essentially completely suppressed

## CGKRKRA-D[KLAKLAK]2 [CGKRKRA-D[KLAKLAK]2-NWs]
MCF10CA1a tumors [6]
  tumor homing and penetration of chimeric peptide-NWs: primarily localized with tumor blood vessels similar to LyP1

## CGNKRTRGC [LyP-1]
[7]
  overlap with tumor-associated macrophages/myeloid cells: substantial overlap with tumor-associated macrophages/myeloid cells in tumor tissue
Tumor macrophages
  apoptosis in cells that take up the peptide: causes apoptosis in the cells that take up the peptide most avidly, tumor macrophages in particular
tumors
  tumor homing and penetration of LyP-1: capable of penetrating into tumors and accumulates in the extravascular tumor tissue
p32 [8]
  p32-binding activity: no detectable p32-binding activity

## CGRKR(NH2)-D[KLAKLAK]2 [CGRKR(NH2)-D[KLAKLAK]2-NWs]
MCF10CA1a tumors [6]
  tumor homing and penetration of chimeric peptide-NWs: primarily localized with tumor blood vessels similar to LyP1

## LinTT1-D[KLAKLAK]2 [LinTT1-D[KLAKLAK]2-NWs]
[2]; 3 weeks, 7.5 mg of iron/kg i.v. every other day
  anti-tumor activity: essentially no tumor growth; also recorded: more effective than the previous NPs
[2]
  reduction of tumor volume versus PBS: about 90%
[2]; one of two experiments, 3 weeks
  mice in which tumor seemed to have disappeared: four out of 6 mice
[2]; proportion of tumors, LinTT1D(KLAKLAK)2-NW group
  tumors regressed: 10/14
[9]
  tumor homing, 4T1: efficiently homed to the vasculature of the 4T1 and MMTV-PyMT tumors, accumulating also in extravascular tumor tissue
[3]
  average blood vessel count: marked reduction of blood vessels
[3]; CD31, after treatment
  reduction of blood vessels versus PBS control: more than 6 fold
[10]
  cell death and caspase-3 activation: cell death accompanied by activation of caspase-3
MMTV-PyMT tumors
  tumor homing, MMTV-PyMT: efficiently homed to the vasculature of the 4T1 and MMTV-PyMT tumors, accumulating also in extravascular tumor tissue
MCF10CA1a tumors [11]
  apoptosis by TUNEL staining: apoptosis in the LinTT1D[KLAKLAK]2-NW tumor rims, where it co-localized with the NWs
MCF10CA1a tumors [12]
  necrosis and apoptotic nuclei in residual tumors: extensive necrosis and a thin rim of tumor tissue around the necrotic core that contained many apparently apoptotic nuclei
[5]
  NW-positive tumor vessels: Approximately 68%
[5]; tumors treated with LinTT1D(KLAKLAK)2-NWs for 3 weeks
  accumulation in treated tumors: no apparent decline in accumulation
[13]
  toxicity: no significant toxicity
MCF10CA1a tumors [6]
  tumor homing and penetration of chimeric peptide-NWs: highly effective in extravasating and penetrating tumor parenchyma; also recorded: superior to other chimeric peptide-NWs; also recorded: partially co-localize with tumor blood vessels (CD31), but most of the NWs are outside the blood vessels in the extravascular tumor tissue
MCF10CA1a tumors [6]; quantified NW fluorescence
  tumor accumulation relative to CGKRK-D[KLAKLAK]2-NWs: over 7 fold

## RPARPAR
NRP-1
  binding to NRP-1 regardless of uPA: bound only to NRP-1 regardless of uPA treatment

B1: p32 (gC1qR/HABP) (protein)
chain: T1 sequence (Q07021 74-282)
LinTT1
  Kd: 8.7 µM
